Assay outcomes: PubChem, The Scripps Research Institute Molecular Screening Center
NPY Y1 blocker – NPY-Y1 receptor antagonists, primary screen, cell-based; Neuropeptide Y receptor type 1 (Homo sapiens), P25929; HEK293-CNG Y1 cells, membrane potential fluorescence; NPY at EC95, then isoproterenol; inhibition, % at 3.6 µM; 200,000 tested, 1% active;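 active = inhibition above the campaign mean inhibition of all tested compounds plus 3 SD, cut at about 20% in these data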;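 note: 0% = DMSO wells given NPY plus isoproterenol and 100% = isoproterenol alone without NPY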
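Material: Y1- and CNG-channel-expressing HEK293 cells / Probe or stimulus: NPY 25 nM then isoproterenol 1 µM plus Ro 20-1724 25 µM / Doses: 3.6 µM single dose, DMSO 0.4% / Schedule: compound incubation 1 h at room temperature, readout 45 min post-stimulation / Signal: membrane potential fluorescence / Benchmarks: isoproterenol-only wells as full block versus NPY-plus-isoproterenol wells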
NPY-Y1 PAM-ag – NPY-Y1 receptor potentiators or agonists, primary screen, cell-based; AID 1304, 2008; NPY-Y1 expressing cells, potentiator/agonist activation; 220,000 tested, 0.37% active; activation, % at 3.6 µM; in the data active = activation above about 33%, passing the limit was not always enough;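 note: cells stimulated with NPY at EC10 then isoproterenol at EC100; 0% = low agonist plus stimulus and 100% = saturating agonist plus stimulus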
NPY-Y2 PAM-ag – NPY-Y2 potentiators or agonists, primary screen, cell-based; 220,000 tested, 0.45% active; activation, % at 3.6 µM; Neuropeptide Y receptor type 2 (Homo sapiens), P49146; AID 1359, 2008; cells expressing NPY-Y2, potentiator/agonist read-out; in the data active = activation above about 27%;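 note: cells stimulated with NPY near EC25 plus isoproterenol at EC100; 0% = vehicle plus submaximal agonist and 100% = vehicle plus saturating agonist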
Target sequence (P49146 whole entry, looked up): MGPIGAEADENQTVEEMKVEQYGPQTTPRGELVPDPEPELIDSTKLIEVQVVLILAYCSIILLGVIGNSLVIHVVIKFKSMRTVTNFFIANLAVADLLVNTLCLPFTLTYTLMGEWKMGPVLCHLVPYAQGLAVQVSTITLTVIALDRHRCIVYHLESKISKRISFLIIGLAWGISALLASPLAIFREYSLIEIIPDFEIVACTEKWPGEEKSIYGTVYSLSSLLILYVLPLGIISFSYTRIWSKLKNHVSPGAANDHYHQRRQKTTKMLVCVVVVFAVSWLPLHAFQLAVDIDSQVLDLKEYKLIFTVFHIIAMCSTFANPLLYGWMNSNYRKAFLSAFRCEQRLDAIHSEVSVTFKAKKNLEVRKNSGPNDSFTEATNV
NPY Y2 blocker – NPY-Y2 receptor antagonists, primary screen, cell-based. NPY-Y2 expressing cells, antagonist mode. 140,000 tested, 0.99% active. Neuropeptide Y receptor type 2 (Homo sapiens), P49146. inhibition, % at 2.7 µM; in the data active = inhibition above about 17%;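 note: 0% = vehicle with agonist challenge and 100% = reference antagonist with challenge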
NPY-Y2 pot conf – NPY-Y2 potentiators or agonists, confirmation, cell-based; 450 tested, 20% active; shares compounds with NPY-Y2 PAM-ag; cell-based NPY-Y2 potentiator/agonist assay; activation, % at 3.6 µM; in the data active = activation above about 33%
NPY-Y1 potentiator – NPY-Y1 potentiators or agonists, counter-screen for NPY-Y2 potentiator project, cell-based, fluorescence. Y1 HEK293-CNG cells, membrane potential fluorescence. activation, % at 3.6 µM. 450 tested, 20% active. shares compounds with NPY-Y2 PAM-ag. AID 1651, 2009; in the data active = activation above about 45%;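 note: cells stimulated with submaximal NPY then isoproterenol with phosphodiesterase inhibitor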
NPY-Y1 agonist 2 – NPY-Y1 direct agonists, selectivity assay for NPY-Y2 potentiator project, cell-based, fluorescence; shares compounds with NPY-Y2 PAM-ag; HEK293 Y1-CNGC, membrane potential fluorescence, agonism; activation, % at 3.6 µM; 450 tested, 37% active; AID 1702, 2009;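 active = activation above the mean of DMSO-only control wells plus 3 SD, cut at about 18% in these data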;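 note: cells stimulated with 1 µM isoproterenol plus the PDE inhibitor Ro 20-1724; 0% = isoproterenol with DMSO and no NPY and 100% = 40 nM NPY; Y1 agonists lower the membrane potential dye signal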
CNGC inh – CNGC cAMP sensor activity inhibitors, counter-screen for NPY-Y2 potentiator project, cell-based, HEK293-CNG parental, membrane potential fluorescence | isoproterenol cAMP | 450 tested, 32% active | shares compounds with NPY-Y2 PAM-ag | inhibition, % at 3.6 µM;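 active = inhibition above the control-well mean plus 3 SD of those wells, cut at about 22% in these data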;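 note: 0% = DMSO with isoproterenol and 100% = DMSO without isoproterenol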
Y2 agonist ctr – NPY-Y2 direct agonists, counter-screen for NPY-Y2 potentiator project, cell-based, fluorescence | shares compounds with NPY-Y2 PAM-ag | HEK293 Y2/CNGC cells, membrane potential fluorescence, agonist mode | activation, % at 3.6 µM | 450 tested, 56% active;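 active = activation above the mean of solvent-only control wells plus 3 SD, cut at about 10% in these data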;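 note: cells stimulated by isoproterenol with no NPY added so direct agonism is tested; 0% = DMSO with isoproterenol alone and 100% = NPY at EC100 plus isoproterenol; agonism lowers probe fluorescence through less cAMP and CNG channel opening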
Active calls of the source: *; . = no result shown. An excerpt weighted towards active compounds, which were near 1.8% of everything screened.

SMILES	NPY Y1 blocker	NPY-Y1 PAM-ag	NPY-Y2 PAM-ag	NPY Y2 blocker	NPY-Y2 pot conf	NPY-Y1 potentiator	NPY-Y1 agonist 2	CNGC inh	Y2 agonist ctr
O=Cc1cc(N=Nc2ccccc2Cl)ccc1O	-15	33	34*	.	42*	51*	25*	25*	39*
O=C(O)CC/C(=N\NC(=O)CNC(=O)c1ccc(F)cc1)c1ccccc1	.	-19	-28	.	.	.	.	.	.
Cc1cc(C)nc(SC2CCCCC2NS(=O)(=O)c2ccccc2)n1 (stereo not given)	-1	-28	3	3	.	.	.	.	.
CN(C)/C=C/C(=O)c1ncc(C(F)(F)F)cc1Cl	-2	2	28*	.	-3	3	-8	-10	-2
COc1ccc(NC(=O)C(Sc2nnc(-c3ccncc3)n2-c2ccccc2C)c2ccccc2)cc1Cl (stereo not given)	5	12	-3	2	.	.	.	.	.
O=C(/C=C/c1cccc(C(F)(F)F)c1)Nc1cccc(C(F)(F)F)c1	-12	33	36*	-2	19	23	25*	33*	16*
COCCCNC(=O)c1c[nH]c2ccc(S(=O)(=O)N3CCc4ccccc43)cc2c1=O	0	12	33*	.	14	8	-3	1	13*
Cc1ccc(C)c(N2CCN(CCCNC(=O)Cn3cccc3C(=O)c3ccccc3C)CC2)c1	18	-39	-21	.	.	.	.	.	.
COC(=O)CSc1nnc(-c2ccc(OC)cc2OC)o1	-5	5	50*	0	36*	61*	36*	49*	25*
O=C(/C=C/c1ccc([N+](=O)[O-])cc1)NCCc1ccc(F)cc1	2	9	46*	.	0	-2	-5	-1	9
Cc1ccc(S(=O)(=O)N2CCN(CC(=O)N/N=C\c3ccc(Cl)c([N+](=O)[O-])c3)CC2)cc1	-4	22	27*	-3	14	20	14	25*	12*
Cc1ccc(NS(=O)(=O)c2cccc(C(=O)Nc3c(C)n(C)n(-c4ccccc4)c3=O)c2)cc1	.	-18	58*	.	-3	-2	-11	0	-1
COCCN1C(=O)C(CC(=O)Nc2ccc(C(C)=O)cc2)SC1=Nc1ccccc1 (stereo not given)	-12	30	43*	-3	37*	49*	42*	34*	34*
CCc1ccc(NC(=S)N(Cc2ccc(Cl)cc2)Cc2ccc(C(=O)O)cc2)cc1	0	1	32*	.	8	20	16	14	6
COc1ccccc1C(=O)Nc1ccc(C(=O)O)cc1	-3	-1	16	0	.	.	.	.	.
COc1ccc(C(c2nnnn2C2CCCC2)N2CCc3ccccc3C2)cc1OC (stereo not given)	17	-29	-19	9	.	.	.	.	.
CCOC(=O)c1sc(NC(=S)NC(=O)c2ccco2)nc1C	2	10	11	2	.	.	.	.	.
COc1ccc2c(OC)cc(=O)n(C)c2c1	4	-4	6	0	.	.	.	.	.
Cn1cnc2c(N/N=C/c3cccs3)ncnc21	.	0	64*	.	-9	-3	-5	-10	-2
CC(C)c1cc(C(=O)N/N=C/c2cccnc2)n[nH]1	-4	-10	15	2	.	.	.	.	.
Cc1cccc(Cc2cnc(N3C(=N)SC(C)C3=O)s2)c1 (stereo not given)	16	-27	-45	.	.	.	.	.	.
O=C(NCCc1cccc(Cl)c1)c1ccc(Cl)c([N+](=O)[O-])c1	4	27	35*	4	20	32	22*	27*	26*
CC1(C)CC(=O)C2=C(C1)C(c1cn(-c3ccccc3)nc1-c1ccccc1)C(C#N)=C(N)O2 (stereo not given)	-1	2	1	4	.	.	.	.	.
CCc1nc(Nc2ccc3c(c2)OCO3)c2oc3ccccc3c2n1	2	-21	10	2	.	.	.	.	.
CCN(CC)S(=O)(=O)c1cc(NC(=O)CNc2c(C)n(C)n(-c3ccccc3)c2=O)ccc1C	0	5	-7	.	.	.	.	.	.
SMILES	NPY Y1 blocker	NPY-Y1 PAM-ag	NPY-Y2 PAM-ag	NPY Y2 blocker	NPY-Y2 pot conf	NPY-Y1 potentiator	NPY-Y1 agonist 2	CNGC inh	Y2 agonist ctr
Cc1ccc(Nc2cc(C)nc(NCc3ccccc3)n2)cc1	8	-60	-3	15	.	.	.	.	.
CCN(C(=O)CSC1=Nc2ccccc2C2CC=NN12)C1CCS(=O)(=O)C1 (stereo not given)	0	-1	-23	.	.	.	.	.	.
COc1ccc(-n2nnnc2SCC(=O)NCCc2ccccc2)cc1OC	3	14	56*	.	-2	-4	-1	5	17*
O=[N+]([O-])c1ccc(Nc2nc(NC3CCCCC3)nc(N3CCCC3)n2)cc1	-1	14	5	.	.	.	.	.	.
CCC(C)c1ccc2oc(-c3ccc(NC(=O)c4ncn[nH]4)cc3)nc2c1 (stereo not given)	-1	-4	35*	4	10	25	10	5	8
COC(=O)CCSc1cc(NCCOC(C)=O)c([N+](=O)[O-])c2nonc12	-7	-7	43*	0	-2	-3	-6	4	-3
CCOCCCNC(=S)Nc1cc(C)cc(C)c1	2	-1	1	1	.	.	.	.	.
COC(=O)/C(=C\Nc1cccc(Cl)c1C)c1ncc(C(F)(F)F)cc1Cl	7	3	58*	4	-11	-16	-22	-20	-14
CC(=O)c1ccc(NC(=O)C2CCCN(C(=O)c3ccc(Cl)cc3)C2)cc1 (stereo not given)	-8	19	28*	.	32	38	29*	30*	30*
